# Results reported in ChEMBL document CHEMBL5357066, “Development of Novel Membrane Disrupting Lipoguanidine Compounds Sensitizing Gram-Negative Bacteria to Antibiotics” (ACS Med Chem Lett, 2024).
# Test system: Pseudomonas aeruginosa
# Assay: Synergistic antibacterial activity against Pseudomonas aeruginosa PAO1 assessed as bacterial growth inhibition incubated for overnight in presence of […] by microbroth dilution method relative to control
# Assay type: functional
# Details: not given
# Method in brief: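 Fixed-concentration combination MIC in TSB. The first agent was set in a two-fold dilution series (100 µL/well), then 50 µL/well of the second agent at a fixed concentration was added; PMBN was fixed at 30 µg/mL. Bacteria at OD 0.02 (50 µL) went into 150 µL of compounds, overnight at 37 °C. MIC was the lowest concentration without visible growth (<0.1 OD600).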
row,Compound,inhibition (INH) [%]
1,CCCCCCCC/C=C\CCCCCCCCNC(=N)NCCCCNC(=N)N,<20

# Test system: Klebsiella pneumoniae
# Assay: Synergistic antibacterial activity against Klebsiella pneumoniae M6 assessed as bacterial growth inhibition incubated for overnight in presence of PBMN by microbroth dilution method relative to control
# Assay type: functional
# Details: not given
# Method in brief: (§1)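 Adapted broth microdilution in TSB. The test compound was in a 2-fold dilution series, with PMBN added at a fixed 30 µg/mL. Bacteria at OD 0.02 were added, and plates were incubated overnight at 37 °C. Growth/no growth was read as for the MIC (<0.1 OD600).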
row,Compound,inhibition (INH) [%]
1,CCCCCCCC/C=C\CCCCCCCCNC(=N)NCCCCNC(=N)N,<20

# Test system: Acinetobacter baumannii
# Assay: Synergistic antibacterial activity against Acinetobacter baumannii AYE assessed as fold change in novobiocin MIC at <=0.25 times MIC incubated for overnight by microbroth dilution checkerboard assay relative to novobiocin alone
# Assay type: functional
# Details: not given
# Method in brief: (§2)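 Checkerboard microdilution under MIC conditions (TSB, overnight, 37 °C). Two-fold series of each agent were combined on one plate before bacteria were added, and single-agent MICs were measured on the same plate. FIC = sum of combination MIC/alone MIC for each agent, taken from the most synergistic well. Three independent repeats, mean ± SD. ≤0.5 was taken as strong synergy and 0.5–<1 as weak.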
row,Compound,fold change (FC)
1,CCCCC/C=C\C/C=C\CCCCCCCCNC(=N)NCCCCN,>=4
2,CC/C=C\C/C=C\C/C=C\CCCCCCCCNC(=N)NCCCCN,>=4
3,CCCCCCCC/C=C\CCCCCCCCNC(=N)NCCCCNC(=N)N,0

# Test system: Klebsiella pneumoniae
# Assay: Synergistic antibacterial activity against Klebsiella pneumoniae NCTC 13368 assessed as bacterial growth inhibition incubated for overnight in presence of PBMN by microbroth dilution method relative to control
# Assay type: functional
# Details: not given
# Method in brief: as §1
row,Compound,inhibition (INH) [%]
1,CCCCCCCC/C=C\CCCCCCCCNC(=N)NCCCCNC(=N)N,<20

# Test system: Acinetobacter baumannii
# Assay: Synergistic antibacterial activity against Acinetobacter baumannii ATCC 17978 assessed as fold change in novobiocin MIC at <=0.25 times MIC incubated for overnight by microbroth dilution checkerboard assay relative to novobiocin alone
# Assay type: functional
# Details: not given
# Method in brief: as §2
row,Compound,fold change (FC)
1,CCCCC/C=C\C/C=C\CCCCCCCCNC(=N)NCCCCN,0
2,CC/C=C\C/C=C\C/C=C\CCCCCCCCNC(=N)NCCCCN,>=4
3,CCCCCCCC/C=C\CCCCCCCCNC(=N)NCCCCNC(=N)N,>=4

# Test system: Pseudomonas aeruginosa
# Assay: Synergistic antibacterial activity against Pseudomonas aeruginosa NCTC 13437 assessed as novobiocin MIC at <=0.25 times MIC incubated for overnight by microbroth dilution checkerboard assay
# Assay type: functional
# Details: not given
# Method in brief: (§3)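 Checkerboard microdilution in Tryptic Soy Broth, run like the MIC assay. Overnight TSB cultures were back-diluted to OD 0.01 and added 1:1 to the combined two-fold series of both agents, then incubated overnight at 37 °C. Growth/no-growth was called at <0.1 OD600. MICs alone were read on the same plates. FIC index came from the most synergistic well; three independent repeats, mean ± SD.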
row,Compound,MIC [µg/mL]
1,CCCCC/C=C\C/C=C\CCCCCCCCNC(=N)NCCCCN,> 128
2,CC/C=C\C/C=C\C/C=C\CCCCCCCCNC(=N)NCCCCN,> 128
3,CCCCCCCC/C=C\CCCCCCCCNC(=N)NCCCCNC(=N)N,> 128

# Test system: Pseudomonas aeruginosa
# Assay: Synergistic antibacterial activity against Pseudomonas aeruginosa PAO1 assessed as novobiocin MIC at <=0.25 times MIC incubated for overnight by microbroth dilution checkerboard assay
# Assay type: functional
# Details: not given
# Method in brief: as §3
row,Compound,MIC [µg/mL]
1,CCCCC/C=C\C/C=C\CCCCCCCCNC(=N)NCCCCN,> 128
2,CC/C=C\C/C=C\C/C=C\CCCCCCCCNC(=N)NCCCCN,> 128
3,CCCCCCCC/C=C\CCCCCCCCNC(=N)NCCCCNC(=N)N,> 128

# Test system: Klebsiella pneumoniae
# Assay: Synergistic antibacterial activity against […] Klebsiella pneumoniae M6 assessed as novobiocin MIC at <=0.25 times MIC incubated for overnight by microbroth dilution checkerboard assay
# Assay type: functional
# Details: not given
# Method in brief: (§4)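 Checkerboard run under the MIC conditions (TSB, overnight, 37 °C). Antibiotic and lipoguanidine 2-fold series were combined on one plate before bacteria were added. Growth/no-growth was scored as for the MIC (<0.1 OD600). Single-agent MICs were measured on the same plates. Three independent repeats were done.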
row,Compound,MIC [µg/mL]
1,CCCCC/C=C\C/C=C\CCCCCCCCNC(=N)NCCCCN,64
2,CC/C=C\C/C=C\C/C=C\CCCCCCCCNC(=N)NCCCCN,8
3,CCCCCCCC/C=C\CCCCCCCCNC(=N)NCCCCNC(=N)N,1

# Test system: Escherichia coli
# Assay: Synergistic antibacterial activity against Escherichia coli NCTC 12923 assessed as fold change in novobiocin MIC at <=0.25 times MIC incubated for overnight by microbroth dilution checkerboard assay relative to novobiocin alone
# Assay type: functional
# Details: not given
# Method in brief: as §2
row,Compound,fold change (FC)
1,CCCCC/C=C\C/C=C\CCCCCCCCNC(=N)NCCCCN,0
2,CC/C=C\C/C=C\C/C=C\CCCCCCCCNC(=N)NCCCCN,0
3,CCCCCCCC/C=C\CCCCCCCCNC(=N)NCCCCNC(=N)N,>=4

# Test system: Klebsiella pneumoniae
# Assay: Synergistic antibacterial activity against Klebsiella pneumoniae M6 assessed as fold change in novobiocin MIC at <=0.25 times MIC incubated for overnight by microbroth dilution checkerboard assay relative to novobiocin alone
# Assay type: functional
# Details: not given
# Method in brief: as §2
row,Compound,fold change (FC)
1,CCCCC/C=C\C/C=C\CCCCCCCCNC(=N)NCCCCN,0
2,CC/C=C\C/C=C\C/C=C\CCCCCCCCNC(=N)NCCCCN,>=4
3,CCCCCCCC/C=C\CCCCCCCCNC(=N)NCCCCNC(=N)N,>=4

# Test system: Erythrocyte
# Assay: Hemolytic activity in human Red blood cells at 512 microg/ml measured after 1 hrs by absorbance based assay
# Assay type: toxicity, cell-based
# Details: dose 512 µg/ml
# Method in brief: (§5)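 Titrations in PBS were incubated with freshly collected human red blood cells for 1 h at 37 °C. Controls were 0.1% Triton-X-100 (full lysis) and PBS alone (no lysis). After centrifugation, supernatant OD550 was read. % haemolysis = (AP−AB)/(AC−AB)×100. Data are means and standard error of three biological replicates.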
row,Compound,Activity
1,CCCCC/C=C\C/C=C\CCCCCCCCNC(=N)NCCCCN,Toxic
2,CC/C=C\C/C=C\C/C=C\CCCCCCCCNC(=N)NCCCCN,Toxic
3,CCCCCCCC/C=C\CCCCCCCCNC(=N)NCCCCNC(=N)N,Toxic

# Test system: Escherichia coli
# Assay: Synergistic antibacterial activity against Escherichia coli NCTC 12923 assessed as bacterial growth inhibition incubated for overnight in presence of PBMN by microbroth dilution method relative to control
# Assay type: functional
# Details: not given
# Method in brief: as §1
row,Compound,inhibition (INH) [%]
1,CCCCCCCC/C=C\CCCCCCCCNC(=N)NCCCCNC(=N)N,<20

# Test system: not listed separately
# Assay: Hemolytic activity in human Red blood cells at 512 microg/ml measured after 1 hrs by absorbance based assay relative to control
# Assay type: toxicity, cell-based, Erythrocyte
# Details: red blood cells (erythrocytes), at 512 µg/mL, read-out: Activity
# Method in brief: as §5
row,Compound,"hemolysis at 1 h, 512 microg/ml [%]"
1,CCCCC/C=C\C/C=C\CCCCCCCCNC(=N)NCCCCN,100

# Test system: Pseudomonas aeruginosa
# Assay: Synergistic antibacterial activity against Pseudomonas aeruginosa PAO1 assessed as fold change in novobiocin MIC at <=0.25 times MIC incubated for overnight by microbroth dilution checkerboard assay relative to novobiocin alone
# Assay type: functional
# Details: not given
# Method in brief: as §3
row,Compound,fold change (FC)
1,CCCCC/C=C\C/C=C\CCCCCCCCNC(=N)NCCCCN,0
2,CC/C=C\C/C=C\C/C=C\CCCCCCCCNC(=N)NCCCCN,0
3,CCCCCCCC/C=C\CCCCCCCCNC(=N)NCCCCNC(=N)N,0

# Test system: Acinetobacter baumannii
# Assay: Synergistic antibacterial activity against Acinetobacter baumannii ATCC 17978 assessed as novobiocin MIC at <=0.25 times MIC incubated for overnight by microbroth dilution checkerboard assay
# Assay type: functional
# Details: not given
# Method in brief: as §2
row,Compound,MIC [µg/mL]
1,CCCCC/C=C\C/C=C\CCCCCCCCNC(=N)NCCCCN,1
2,CC/C=C\C/C=C\C/C=C\CCCCCCCCNC(=N)NCCCCN,≤ 0.125
3,CCCCCCCC/C=C\CCCCCCCCNC(=N)NCCCCNC(=N)N,≤ 0.125

# Test system: Pseudomonas aeruginosa
# Assay: Synergistic antibacterial activity against Pseudomonas aeruginosa NCTC 13437 assessed as bacterial growth inhibition incubated for overnight in presence of PBMN by microbroth dilution method relative to control
# Assay type: functional
# Details: not given
# Method in brief: as §1
row,Compound,inhibition (INH) [%]
1,CCCCCCCC/C=C\CCCCCCCCNC(=N)NCCCCNC(=N)N,<20

# Test system: Acinetobacter baumannii
# Assay: Synergistic antibacterial activity against Acinetobacter baumannii ATCC 17978 assessed as bacterial growth inhibition incubated for overnight in presence of PBMN by microbroth dilution method relative to control
# Assay type: functional
# Details: not given
# Method in brief: as §1
row,Compound,inhibition (INH) [%]
1,CCCCCCCC/C=C\CCCCCCCCNC(=N)NCCCCNC(=N)N,<20

# Test system: Pseudomonas aeruginosa
# Assay: Synergistic antibacterial activity against Pseudomonas aeruginosa NCTC 13437 assessed as fold change in novobiocin MIC at <=0.25 times MIC incubated for overnight by microbroth dilution checkerboard assay relative to novobiocin alone
# Assay type: functional
# Details: not given
# Method in brief: as §2
row,Compound,fold change (FC)
1,CCCCC/C=C\C/C=C\CCCCCCCCNC(=N)NCCCCN,0
2,CC/C=C\C/C=C\C/C=C\CCCCCCCCNC(=N)NCCCCN,0
3,CCCCCCCC/C=C\CCCCCCCCNC(=N)NCCCCNC(=N)N,0

# Test system: Klebsiella pneumoniae
# Assay: Synergistic antibacterial activity against Klebsiella pneumoniae NCTC 13368 assessed as fold change in novobiocin MIC at <=0.25 times MIC incubated for overnight by microbroth dilution checkerboard assay relative to novobiocin alone
# Assay type: functional
# Details: not given
# Method in brief: as §2
row,Compound,fold change (FC)
1,CCCCC/C=C\C/C=C\CCCCCCCCNC(=N)NCCCCN,0
2,CC/C=C\C/C=C\C/C=C\CCCCCCCCNC(=N)NCCCCN,0
3,CCCCCCCC/C=C\CCCCCCCCNC(=N)NCCCCNC(=N)N,0

# Test system: Escherichia coli
# Assay: Synergistic antibacterial activity against Escherichia coli NCTC 12923 assessed as novobiocin MIC at <=0.25 times MIC incubated for overnight by microbroth dilution checkerboard assay
# Assay type: functional
# Details: not given
# Method in brief: as §2
row,Compound,MIC [µg/mL]
1,CCCCC/C=C\C/C=C\CCCCCCCCNC(=N)NCCCCN,> 128
2,CC/C=C\C/C=C\C/C=C\CCCCCCCCNC(=N)NCCCCN,32
3,CCCCCCCC/C=C\CCCCCCCCNC(=N)NCCCCNC(=N)N,4

# Test system: Acinetobacter baumannii
# Assay: Synergistic antibacterial activity against Acinetobacter baumannii AYE assessed as novobiocin MIC at <=0.25 times MIC incubated for overnight by microbroth dilution checkerboard assay
# Assay type: functional
# Details: not given
# Method in brief: as §2
row,Compound,MIC [µg/mL]
1,CCCCC/C=C\C/C=C\CCCCCCCCNC(=N)NCCCCN,1
2,CC/C=C\C/C=C\C/C=C\CCCCCCCCNC(=N)NCCCCN,≤ 0.125
3,CCCCCCCC/C=C\CCCCCCCCNC(=N)NCCCCNC(=N)N,≤ 0.125

# Test system: Klebsiella pneumoniae
# Assay: Synergistic antibacterial activity against […] Klebsiella pneumoniae NCTC 13368 assessed as novobiocin MIC at <=0.25 times MIC incubated for overnight by microbroth dilution checkerboard assay
# Assay type: functional
# Details: not given
# Method in brief: as §4
row,Compound,MIC [µg/mL]
1,CCCCC/C=C\C/C=C\CCCCCCCCNC(=N)NCCCCN,> 128
2,CC/C=C\C/C=C\C/C=C\CCCCCCCCNC(=N)NCCCCN,> 128
3,CCCCCCCC/C=C\CCCCCCCCNC(=N)NCCCCNC(=N)N,> 128
